# Columns and labels:
# [1] = target: T1, Glucose-dependent insulinotropic receptor (Homo sapiens, UniProt Q8TDV5); assay: Agonist activity at human GPR119 expressed in Flp-In-T-Rex-HEK293 cells assessed as increase in intracellular cAMP level after 30 mins by HTRF assay; assay type: functional, cell-based
# T1 sequence (Q8TDV5 whole entry): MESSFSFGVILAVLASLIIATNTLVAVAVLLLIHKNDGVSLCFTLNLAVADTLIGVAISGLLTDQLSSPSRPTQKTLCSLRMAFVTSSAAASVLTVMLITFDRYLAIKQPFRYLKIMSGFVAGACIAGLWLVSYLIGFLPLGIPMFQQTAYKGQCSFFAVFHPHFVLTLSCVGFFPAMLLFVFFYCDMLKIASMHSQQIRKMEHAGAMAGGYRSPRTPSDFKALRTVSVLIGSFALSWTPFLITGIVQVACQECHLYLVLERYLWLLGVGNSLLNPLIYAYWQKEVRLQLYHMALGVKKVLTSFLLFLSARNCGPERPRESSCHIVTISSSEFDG
# How it was run: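 Flp-In-T-Rex-HEK293 cells overexpressing human GPR119, tetracycline-induced 24 h, plated at 5000 cells/well in D-MEM with 1 mM IBMX and 0.01% BSA, then exposed to compound 30 min at 37 °C. cAMP read with HiRange HTRF kit. Basal cAMP subtracted from stimulated level; EC50 taken as concentration giving 50% of maximal response, fitted from dose-response curves.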
# [2] = Aqueous solubility of the compound in pH 6.8 phosphate buffer after 24 hrs by HPLC analysis; assay type: physicochemical
# How it was run: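 Excess solid shaken in pH 6.8 phosphate buffer at 25 °C for 24 h. Suspension centrifuged at 3000 and 11000 rpm, 10 min each. Supernatant diluted in 50% aqueous acetonitrile and quantified by reversed-phase HPLC (0.1% phosphoric acid/acetonitrile, column 40 °C, UV 210 nm).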
# [3] = Solubility of the compound in fasted state simulated intestinal fluid incubated for 2 hrs in shaker and subsequently incubated at 37 degC for 22 hrs in water bath by HPLC analysis; assay type: physicochemical
# How it was run: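 FaSSIF (pH 6.5) with excess compound shaken at 25 °C for 2 h, then held at 37 °C for 22 h. Centrifuged at 3000 and 11000 rpm, 10 min. Supernatant diluted with 50% aqueous acetonitrile or acetonitrile/methanol 1:1. Concentration by reversed-phase HPLC: 0.1% phosphoric acid/acetonitrile, column 40 °C, UV 210 nm.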
# [4] = target: Cytochrome P450 2C9 (Homo sapiens, UniProt P11712); assay: Inhibition of CYP2C9 in human liver microsomes; assay type: ADME
# Sequence of Cytochrome P450 2C9 (P11712 whole entry): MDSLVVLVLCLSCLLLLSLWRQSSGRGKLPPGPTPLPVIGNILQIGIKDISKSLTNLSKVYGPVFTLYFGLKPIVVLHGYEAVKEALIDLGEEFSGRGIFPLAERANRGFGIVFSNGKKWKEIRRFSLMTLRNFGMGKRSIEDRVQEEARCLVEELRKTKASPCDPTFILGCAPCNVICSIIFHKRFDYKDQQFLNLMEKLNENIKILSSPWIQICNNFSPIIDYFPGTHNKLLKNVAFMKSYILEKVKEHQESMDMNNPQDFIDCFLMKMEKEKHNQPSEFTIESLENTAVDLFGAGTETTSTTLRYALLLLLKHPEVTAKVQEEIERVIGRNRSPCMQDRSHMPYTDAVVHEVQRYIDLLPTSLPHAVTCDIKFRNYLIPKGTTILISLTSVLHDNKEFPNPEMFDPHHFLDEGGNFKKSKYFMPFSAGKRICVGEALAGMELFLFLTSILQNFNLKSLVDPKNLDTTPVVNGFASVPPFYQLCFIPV
# [5] = target: Cytochrome P450 2C19 (Homo sapiens, UniProt P33261); assay: Inhibition of CYP2C19 in human liver microsomes; assay type: ADME
# Sequence of Cytochrome P450 2C19 (P33261 whole entry): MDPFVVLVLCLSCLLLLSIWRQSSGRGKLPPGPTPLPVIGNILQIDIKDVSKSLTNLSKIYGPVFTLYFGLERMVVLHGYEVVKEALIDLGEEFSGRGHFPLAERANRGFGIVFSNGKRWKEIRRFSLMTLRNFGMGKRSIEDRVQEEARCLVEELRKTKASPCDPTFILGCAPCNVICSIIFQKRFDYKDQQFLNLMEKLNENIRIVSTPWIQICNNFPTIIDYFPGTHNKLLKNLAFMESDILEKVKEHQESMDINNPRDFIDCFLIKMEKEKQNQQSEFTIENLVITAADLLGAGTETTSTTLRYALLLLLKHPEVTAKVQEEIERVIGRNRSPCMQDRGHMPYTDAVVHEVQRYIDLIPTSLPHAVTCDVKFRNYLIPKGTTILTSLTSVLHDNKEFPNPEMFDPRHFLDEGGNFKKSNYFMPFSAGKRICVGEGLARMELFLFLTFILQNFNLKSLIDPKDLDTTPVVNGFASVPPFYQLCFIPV
# [6] = target: T2, Cytochrome P450 1A2 (Homo sapiens, UniProt P05177); assay: Inhibition of CYP1A2 in human liver microsomes; assay type: ADME
# T2 sequence (P05177 whole entry): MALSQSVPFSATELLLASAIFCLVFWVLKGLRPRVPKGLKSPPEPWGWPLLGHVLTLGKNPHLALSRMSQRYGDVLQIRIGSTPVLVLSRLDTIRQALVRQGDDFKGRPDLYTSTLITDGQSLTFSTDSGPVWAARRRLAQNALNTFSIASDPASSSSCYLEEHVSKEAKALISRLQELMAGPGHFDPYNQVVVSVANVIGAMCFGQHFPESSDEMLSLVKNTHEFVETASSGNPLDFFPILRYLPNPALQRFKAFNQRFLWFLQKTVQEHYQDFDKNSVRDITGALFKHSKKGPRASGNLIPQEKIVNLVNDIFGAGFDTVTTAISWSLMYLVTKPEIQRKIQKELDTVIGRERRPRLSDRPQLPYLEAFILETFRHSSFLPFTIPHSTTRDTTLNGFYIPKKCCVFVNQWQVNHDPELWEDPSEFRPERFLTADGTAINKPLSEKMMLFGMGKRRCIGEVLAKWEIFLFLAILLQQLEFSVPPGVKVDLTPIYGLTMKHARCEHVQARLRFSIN
# [7] = target: Cytochrome P450 2D6 (Homo sapiens, UniProt P10635); assay: Inhibition of CYP2D6 in human liver microsomes; assay type: ADME
# Sequence of Cytochrome P450 2D6 (P10635 whole entry): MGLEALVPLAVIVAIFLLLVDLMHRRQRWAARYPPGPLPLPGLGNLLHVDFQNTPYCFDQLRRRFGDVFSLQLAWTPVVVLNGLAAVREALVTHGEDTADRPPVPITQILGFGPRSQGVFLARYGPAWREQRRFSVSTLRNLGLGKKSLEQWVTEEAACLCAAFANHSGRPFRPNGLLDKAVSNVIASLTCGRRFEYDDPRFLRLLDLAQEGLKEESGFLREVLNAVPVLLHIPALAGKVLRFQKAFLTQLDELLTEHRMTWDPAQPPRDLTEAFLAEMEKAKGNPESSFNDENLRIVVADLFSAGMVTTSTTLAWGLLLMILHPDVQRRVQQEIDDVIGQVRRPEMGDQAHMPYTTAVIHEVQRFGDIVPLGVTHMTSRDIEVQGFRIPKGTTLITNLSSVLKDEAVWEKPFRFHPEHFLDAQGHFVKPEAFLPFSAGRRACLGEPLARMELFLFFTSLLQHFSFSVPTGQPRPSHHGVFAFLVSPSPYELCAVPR
# [8] = target: Cytochrome P450 3A4 (Homo sapiens, UniProt P08684); assay: Inhibition of CYP3A4 in human liver microsomes; assay type: ADME
# Sequence of Cytochrome P450 3A4 (P08684 whole entry): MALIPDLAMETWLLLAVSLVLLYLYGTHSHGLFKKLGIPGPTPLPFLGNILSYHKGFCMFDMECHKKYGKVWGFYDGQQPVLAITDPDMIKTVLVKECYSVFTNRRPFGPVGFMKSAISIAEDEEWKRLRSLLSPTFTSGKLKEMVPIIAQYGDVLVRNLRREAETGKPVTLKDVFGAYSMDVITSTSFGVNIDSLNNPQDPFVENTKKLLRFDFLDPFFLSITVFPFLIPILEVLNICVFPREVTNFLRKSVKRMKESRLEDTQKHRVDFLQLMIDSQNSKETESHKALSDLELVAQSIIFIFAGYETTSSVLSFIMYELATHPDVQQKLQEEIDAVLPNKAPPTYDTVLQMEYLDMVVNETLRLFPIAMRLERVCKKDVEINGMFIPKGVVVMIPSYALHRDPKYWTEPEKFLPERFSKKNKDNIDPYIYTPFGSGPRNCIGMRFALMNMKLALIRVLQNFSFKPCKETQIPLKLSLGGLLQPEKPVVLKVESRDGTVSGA
# [9] = Clearance in Sprague-Dawley rat plasma at 3 mg/kg, iv or 10 mg/kg, po by liquid chromatography-tandem mass spectrometry analysis; assay type: ADME, organism-based
# How it was run: (§1)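 Fasted male SD rats given a single dose, iv 3 mg/kg in 20% 2-hydroxypropyl-β-cyclodextrin or po 10 mg/kg in 0.5% methylcellulose with 0.1% Tween80. Tail-vein blood taken at time points and spun to plasma. Analyte quantified by LC-MS/MS; parameters from non-compartmental analysis.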
# [10] = Volume of distribution at steady state in Sprague-Dawley rat plasma at 3 mg/kg, iv by liquid chromatography-tandem mass spectrometry analysis; assay type: ADME, organism-based; details: read-out: Vdss; how it was run: as §1
# [11] = Half life in Sprague-Dawley rat plasma at 3 mg/kg, iv by liquid chromatography-tandem mass spectrometry analysis; assay type: ADME, organism-based; how it was run: as §1
# [12] = AUC (0 to t) in Sprague-Dawley rat plasma at 10 mg/kg, po by liquid chromatography-tandem mass spectrometry analysis; assay type: ADME, organism-based; how it was run: as §1
# [13] = Oral bioavailability in Sprague-Dawley rat plasma at 10 mg/kg by liquid chromatography-tandem mass spectrometry analysis; assay type: ADME, organism-based; how it was run: as §1
# [14] = tested on: Rattus norvegicus; assay: Antidiabetic activity in Zucker diabetic rat assessed as reduction in plasma glucose AUC (0 to 2 hrs) at 10 mg/kg, po pretreated for 30 mins followed by glucose challenge by oGTT assay relative to control; assay type: functional; parameters: scale not given: the % may be the effect or the level left
# How it was run: (§2)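 Male Zucker diabetic fatty and lean rats, 9 weeks old, fasted overnight. Dosed orally in 20 w/v% HP-β-CD; 30 min later given oral glucose at 2 g/kg. Tail-vein plasma glucose followed over 2 h by glucose assay kit. Glucose excursion expressed as ΔAUC 0–2 h versus vehicle; mean ± SE, Welch's t-test.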
# [15] = tested on: Rattus norvegicus; assay: Antidiabetic activity in Zucker diabetic rat assessed as reduction in plasma glucose AUC (0 to 2 hrs) at 30 mg/kg, po pretreated for 30 mins followed by glucose challenge by oGTT assay relative to control; assay type: functional; parameters: scale not given: the % may be the effect or the level left; how it was run: as §2
SMILES,EC50 [1],solubility at 24 h [2],solubility at 24 h [3],further results
CC(C)OC(=O)N1CCC2(CC1)CC(CCCOc1ccc(S(C)(=O)=O)c(F)c1)C2,18 nM,< 0.16 µg/mL,2.52 µg/mL,
CC(C)(C)OC(=O)N1CCC2(CC1)CC(CCCOc1ccc(S(C)(=O)=O)c(F)c1)C2,9 nM,,,
CCc1cnc(N2CCC3(CC2)CC(CCCOc2ccc(S(C)(=O)=O)cc2F)C3)nc1,225 nM,,,
CC(C)(C)OC(=O)N1CCC2(CCC(CCCOc3ccc(S(C)(=O)=O)cc3)CC2)CC1,2590 nM,,,
CC(C)(C)COC(=O)N1CCC2(CC1)CC(CCCOc1ccc(S(C)(=O)=O)c(F)c1)C2,31 nM,,,
CC(C)OC(=O)N1CCC2(CC1)CC(CCCOc1ccc(C(=O)N(C)C3CC3)c(F)c1)C2,67 nM,,,
CC1(OC(=O)N2CCC3(CC2)CC(CCCOc2ccc(S(C)(=O)=O)c(F)c2)C3)CC1,13 nM,< 0.15 µg/mL,1.27 µg/mL,
Cc1ccc(N2CCC3(CC2)CC(CCCOc2ccc(S(C)(=O)=O)cc2)C3)nc1,348 nM,,,
CC(C)OC(=O)N1CCC2(CC1)CC(CCCOc1ccc(S(C)(=O)=O)cc1)C2,70 nM,0.17 µg/mL,7.09 µg/mL,
CCc1cnc(N2CCC3(CC2)CC(CCCOc2ccc(S(C)(=O)=O)c(F)c2)C3)nc1,123 nM,,,
CC(C)(C)OC(=O)N1CCC2(CC1)CC(CCCOc1ccc(S(C)(=O)=O)cc1F)C2,25 nM,,,
CC(C)(C)OC(=O)N1CCC2(CC1)CC2CCOc1ccc(S(C)(=O)=O)cc1 (stereo unspecified),2390 nM,,,
CC(C)OC(=O)N1CCC2(CC1)CC(CCCOc1ccc(C(=O)N3CC(O)C3)c(F)c1)C2,40 nM,1.89 µg/mL,,IC50 ([4]; read-out: IC50): < 10000 nM; IC50 ([5]; read-out: IC50): < 10000 nM
CC(C)OC(=O)N1CCC2(CC1)CC(CCCOc1ccc(C(=O)N3CCC3)c(F)c1)C2,34 nM,3.43 µg/mL,,IC50 ([4]; read-out: IC50): < 10000 nM; IC50 ([5]; read-out: IC50): < 10000 nM
CC(C)(C)OC(=O)N1CCC2(CC1)CC(CCCOc1ccc(S(C)(=O)=O)cc1)C2,14 nM,< 0.13 µg/mL,3.48 µg/mL,
CC(C)(C)OC(=O)N1CCC2(CC1)CC2CCCOc1ccc(S(C)(=O)=O)cc1 (stereo unspecified),830 nM,,,
CC(C)OC(=O)N1CCC2(CC1)CC(CCCOc1ccc(C(=O)NC3CC3)nc1)C2,47 nM,2.11 µg/mL,,
CC(C)OC(=O)N1CCC2(CC1)CC(CCCOc1ccc(C(=O)NCC(N)=O)c(F)c1)C2,48 nM,1.77 µg/mL,18.4 µg/mL,IC50 [6]: Not Active; IC50 [4]: Not Active; IC50 [5]: Not Active; IC50 [7]: Not Active; IC50 [8]: Not Active; clearance [9]: 15.5 mL/min/kg; Vd [10]: 1.01 L/kg; half-life [11]: 50.5 min; AUC(0-t) [12]: 9510 ng·h/mL; bioavailability [13]: 88.6%; Activity [14]: 34%; Activity [15]: 40.2%
CC(C)c1noc(N2CCC3(CC2)CC(CCCOc2ccc(S(C)(=O)=O)cc2)C3)n1,35 nM,< 0.13 µg/mL,2.51 µg/mL,
CC(C)OC(=O)N1CCC2(CC1)CC(CCCOc1ccc(C(=O)N3CCCC3)c(F)c1)C2,29 nM,3.85 µg/mL,92.4 µg/mL,IC50 ([6]; read-out: IC50): < 10000 nM; IC50 ([4]; read-out: IC50): < 10000 nM; IC50 ([5]; read-out: IC50): < 10000 nM
CC(C)(C)OC(=O)N1CCC2(CCC(CCOc3ccc(S(C)(=O)=O)cc3)CC2)CC1,55 nM,,,
CC(C)(C)OC(=O)N1CCC2(CC1)CC(CCOc1ccc(S(C)(=O)=O)cc1)C2,183 nM,,,
CC(C)OC(=O)N1CCC2(CC1)CC(CCCOc1ccc(C(N)=O)c(F)c1)C2,52 nM,,,
CC(C)OC(=O)N1CCC2(CC1)CC(CCCOc1ccc(C(=O)NC3CC3)c(F)c1)C2,8 nM,0.21 µg/mL,8.58 µg/mL,
CC(C)OC(=O)N1CCC2(CC1)CC(CCCOc1ccc(C(=O)NC3CC3)cn1)C2,63 nM,2.24 µg/mL,,
CC(C)(C)OC(=O)N1CCC2(CC1)CC(CCCCOc1ccc(S(C)(=O)=O)cc1)C2,154 nM,,,
CCc1cnc(N2CCC3(CC2)CC(CCCOc2ccc(S(C)(=O)=O)cc2)C3)nc1,31 nM,< 0.12 µg/mL,0.64 µg/mL,
CS(=O)(=O)c1ccc(OCCCC2CC3(CCN(C(=O)OC4CCCC4)CC3)C2)cc1F,23 nM,< 0.14 µg/mL,7.65 µg/mL,

# Source: ChEMBL document CHEMBL4219099, “Design, synthesis and biological evaluation of novel 7-azaspiro[3.5]nonane derivatives as GPR119 agonists” (Bioorg Med Chem, 2018)
